Shown are actives, neighbours in structure and some others; about 2.6% of the full set was active somewhere.
RAM inhibit = inhibitors of the yeast RAM network. inhibition, % at 50 µM. 1.8% of 190,000 active. S. cerevisiae dse1pr::URA3 reporter, 5-FOA growth OD615, 2 d; analog-sensitive cbk1-as2 kinase mutant strain. AID 868;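 active means inhibition above a set limit, 3 SD over mean compound inhibition, cut at about 8.4% in these data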;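 further: 0% = DMSO-only wells with no growth and 100% = 10 µM 1-NA-PP1 full growth; inhibition rescues growth on 5-FOA so higher OD means more RAM inhibition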
Yeast growth inh = chemicals that inhibit yeast BB579 growth in restrictive medium (lifespan-shortening candidates); S. cerevisiae BB579 growth, OD615, 48 h; inhibition, % at 10 µM; 0.51% of 140,000 active;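 active means inhibition above a set limit, 3 SD over the mean compound inhibition, cut at about 44% in these data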
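System: DeaD yeast strain BB579; buffer or medium: CSMM-D dextrose restrictive medium; technique: OD at 615 nm; schedule: 4 h cell preincubation, 48 h compound exposure, 30 °C humidified; doses: single 10 µM dose; controls: amphotericin B 10 µg/mL, positive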
Yeast life ext = yeast lifespan extension | S. cerevisiae growth with nicotinamide, OD615; deaD strain in restrictive glucose medium | inhibition of the nicotinamide effect, % at 10 µM | 0.68% of 130,000 active | AID 775;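 active means inhibition above a set limit, placed 3 SD over the median of all compounds, cut at about 26% in these data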;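 further: 0% = nicotinamide-treated wells and 100% = cells grown without nicotinamide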
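Material: Modified budding yeast, DeaD strain | Medium: Restrictive glucose medium | Probe or stimulus: 1.5 mM nicotinamide | Dosing: Single dose 10 µM compound, 0.25% DMSO | Times: 48 h at 30 °C | Technique: OD615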
* = called active by the depositor; x = not tested or not shown.

SMILES	RAM inhibit	Yeast growth inh	Yeast life ext
O=C(CSc1n[nH]c(-c2ccccc2F)n1)NCC(=O)Nc1ccc(F)c(F)c1F	1	x	x
CCOC(=O)N1CCC(n2c(SCC(=O)c3ccccc3)nc3ccsc3c2=O)CC1	3	-19	-21
CSc1cnn(Cc2ccccc2)c(=O)c1SCc1ccccc1	1	-24	2
CCC(=O)OCc1c(C(F)(F)F)nn(C)c1Sc1ccc(Cl)cc1	2	0	-9
CC1CC2(CCCCC2)Nc2ccc3ccccc3c21 (stereo not drawn)	4	-24	x
COc1ccc(CCCC(=O)N/N=C/c2ccccc2OC)cc1	1	x	x
CCOc1ccc2[nH]c(=O)c(CN(Cc3ccco3)Cc3nnnn3Cc3ccccc3)cc2c1	3	-26	-24
COc1ccc(/C=C/c2nc(-c3ccccc3O)n[nH]2)cc1	8.8*	-42	-2
CCOC(=O)c1cn(-c2nc(-c3ccc(Cl)c(Cl)c3)cs2)c2c(F)c(N3CCOCC3)c(F)cc2c1=O	9.7*	-40	-5
Nc1ccccc1C(=O)N1CCCC1	0	x	x
CC(=O)c1cccc(NC(=O)c2ccc3c(Cl)c4c(nc3c2)CCCC4)c1	4	-35	-1
Cc1nn(-c2ccccc2)c2sc(-c3n[nH]c(=S)o3)cc12	0	72*	-23
Cc1ccc(Cn2cnc3ccccc32)cc1C	0	-26	19
O=C(Nc1nc(-c2ccccc2)c(C(=O)c2ccccc2)s1)c1ccc(S(=O)(=O)N2CCCC2)cc1	7	-17	-2
Cc1nccn1CCC(=O)Nc1ccc(Cl)cc1	2	x	x
CCc1cc(C(=O)Cc2ccc(F)cc2)c(O)cc1O	-2	-43	-4
COc1ccc(/C=C/C(O)=C(\C#N)c2nnc(N3CCOCC3)n2-c2ccccc2)cc1OC	2	x	x
CCCCCCc1ccc(-c2ncc(N)cn2)cc1	1	97*	-31
CC1(C)CC(=O)c2sc(NS(=O)(=O)c3ccc(F)cc3)nc2C1	2	x	x
CCc1cc2c(SCC(=O)O)ncnc2s1	2	-31	0
COc1ccc(/C=C/C(=O)N2CCN(S(=O)(=O)c3ccccc3)CC2)cc1OC	0	x	x
CCCCC1=NN2CCS(=O)(=O)N=C2S1	0	x	x
COc1ccc(Oc2c(-c3ccc(O)cc3O)n[nH]c2C)cc1	-1	-26	-5
COc1ccc2c(c1OC)C(=O)N1N=C(c3ccc(O)cc3)CC21 (stereo not drawn)	1	-53	-12
Nc1nc(-c2ccc(Cl)cc2)c(N=Nc2ccc(S(=O)(=O)N3CCOCC3)cc2)s1	9.3*	-8	5
SMILES	RAM inhibit	Yeast growth inh	Yeast life ext
Cc1ccc(NC(=O)C2CCCN2C(=O)Oc2ccccc2)c(C)c1 (stereo not drawn)	1	x	x
CCOC(=O)c1ccc(N2N=C(C)/C(=C/C=C/c3ccco3)C2=O)cc1	3	-44	x
COc1cc(OC)nc(Oc2ccccc2C(=O)Oc2ccc(C)cc2)n1	9.5*	-105	1
COC(=O)/C(=C/Nc1ccccc1)[N+](=O)[O-]	-1	-43	-6
Cc1ccsc1/C=C1\SC(N2CC(C)OC(C)C2)=NC1=O (stereo not drawn)	1	-34	-5
Cc1[nH]n(-c2ccccc2)c(=O)c1/C=N/N1C(=O)c2ccc3c4c(ccc(c24)C1=O)CC3	2	79*	-9
Cn1nc(C(=O)Nc2c(-c3ccccc3)nc3sccn23)c2ccccc2c1=O	9.2*	-22	2
c1ccc2c3c([nH]c2c1)-c1[nH]ncc1CC3	-2	-12	-13
Cc1ccc(SCCC(=O)NCCSCc2ccccc2C)cc1	4	-21	-1
COC(=O)c1sccc1NC(=O)c1cc(OC)cc(OC)c1	4	-12	x
CCCCC(CC)Cn1c2nc3ccccc3nc2c2c(=N)oc(C)nc21 (stereo not drawn)	2	-50	94*
FC(F)(F)c1cccc(Cc2noc(CN3CCC(c4ccncc4)CC3)n2)c1	1	x	x
COc1ccccc1Nc1nc2ccc(C)cc2cc1C#N	5	-55	3
CCOC(=O)c1sc2nc(CC(=O)OC)nc(NCc3ccco3)c2c1C	11*	-40	-15
CCCC1CCC(=C(C#N)C(N)=O)CC1 (stereo not drawn)	0	-2	4
c1ccc(CN2CCN(C3=Nc4cccc5cccc3c45)CC2)cc1	0	-46	-3
CCOC(=O)C/C(C)=N/NC(=O)Nc1ccccc1	1	-28	31*
CSc1ccccc1NC(=O)COC(=O)c1ccccc1Cc1ccccc1	2	-34	-4
Cc1sc(NC(=O)c2ccco2)c(C(c2cccnc2)N2CCN(c3ccc(F)cc3)CC2)c1C (stereo not drawn)	8.4*	-3	0
Cc1nn(-c2ccccc2)c(Cl)c1/C=C1\SC(=S)N(C)C1=O	8.4*	-21	-3
O=C(CCc1ccc(S(=O)(=O)N2CCOCC2)cc1)N1CCc2ccccc2C1	0	x	x
CC(=O)Nc1cccc(NC(=O)c2cc(-c3cccnc3)nc3ccc(Br)cc23)c1	3	-39	-7
O=C(NCc1ccccn1)C(=O)Nc1nc(C23CC4CC(CC(C4)C2)C3)cs1	-1	x	x
O=C(COC(=O)Cc1ccc(Cl)cc1Cl)Nc1ccc(OC(F)F)cc1	10*	-8	-7
COC(=O)C(Cc1ccc(OC(=O)c2ccccc2Cl)cc1)N1Cc2ccccc2C1=O (stereo not drawn)	7	-54	-11
SMILES	RAM inhibit	Yeast growth inh	Yeast life ext
Cc1nn(Cc2ccc(F)cc2)c(C)c1NC(=O)CCCn1nc([N+](=O)[O-])cc1C	1	x	x
Nc1cc(S(=O)(=O)N2CCCCC2)ccc1Oc1ccccc1	4	x	x
O=C(CCSCCc1ccccn1)Nc1ccccn1	0	-2	-5
CCOC(=O)C1=C(C)OC(N)=C(C#N)C1c1cc2c(cc1[N+](=O)[O-])OCO2 (stereo not drawn)	1	x	x
O=C(NCC1CCCO1)c1ccc(OC2CCN(C(=O)C3CC3)CC2)cc1 (stereo not drawn)	1	x	x
COc1ccccc1N(CC(=O)NC1CCCC1)C(=O)c1oc(C(C)(C)C)cc1C	1	x	x
CC(=O)NC(CCS(C)(=O)=O)C(=O)Nc1ccc2c(c1)OCCO2 (stereo not drawn)	0	-36	x
CCCCCCCCCC(=O)NNC(=O)c1c(O)c2ccccc2n(CC)c1=O	10*	x	x
CN(C)/C=C(\C=N\OCc1ccc(Cl)cc1Cl)C(=O)Nc1ccc(Cl)c(Cl)c1	11*	-62	-7
COC(=O)c1sc(NC(=O)c2cccc([N+](=O)[O-])c2)c(C(N)=O)c1C	4	-32	2
Cc1cc(OCc2ccc(F)cc2)nc(-c2ccccc2O)n1	4	-5	-3
Cc1cc(C)c(C#N)c(SCc2nnc(-c3ccccc3[N+](=O)[O-])o2)n1	11*	x	x
CC(=O)c1ccc(N2CCN(C(=O)c3ccc(Cn4c(=S)[nH]c5ccc(N6CCOCC6)cc5c4=O)cc3)CC2)cc1	9.4*	x	x
Cc1ccccc1C(=O)Oc1ccc(Sc2ccc(O)cc2)cc1	11*	-80	-14
O=C(/C=C/c1ccccc1)c1ccc2c(c1)OCCCCO2	1	-4	-3
CCOC(=O)c1c(N)sc(C(=O)OC)c1C	-1	x	x
CN(C)/C=C1\SC(=S)N(N2C(=O)C3C4C=CC(C4)C3C2=O)C1=O (stereo not drawn)	2	x	x
